Measured values collected from several papers.
Each line is one published result; the experiments were not run side by side.
CDK2 with cyclin A2: Cyclin-dependent kinase 2, with cyclin A2 (CDK2, Homo sapiens, UniProt P24941)
ST14: Suppressor of tumorigenicity 14 protein (ST14, Homo sapiens, UniProt Q9Y5Y6)

COc1cc(-c2cncc3c2CN(C)Cc2cc(N4CCNCC4)ccc2-3)cc(OC)c1OC  remaining activity (Protein kinase C eta type (PRKCH, Homo sapiens, UniProt P24723); enzyme activity; inhibitor; 1 µM): 115%
Cc1cc([C@@H](C)Nc2ccccc2C(=O)O)c2nc(N3CCC(F)(F)CC3)c(C#N)c(=O)n2c1  remaining binding (Serine/threonine-protein kinase pim-1 (PIM1, Homo sapiens, UniProt P11309); binding; competition with immobilised ligand; 10 µM): 100%
CNc1ncc2c(/C=C/C(=O)N3CCC(OC)CC3)nn(Cc3cccc(C(F)(F)F)c3)c2n1  remaining activity (Tyrosine-protein kinase ZAP-70 (ZAP70, Homo sapiens, UniProt P43403); enzyme activity; inhibitor; radiometric; 1 µM): 95%
C=CC(=O)N1CCC(COCC(=O)N2CCN(c3nc(-c4cnc(N)nc4C(F)F)nc(N4CCOC[C@@H]4C)n3)CC2)CC1  remaining binding (Angiopoietin-1 receptor (TEK, Homo sapiens, UniProt Q02763); binding; competition with immobilised ligand; 1 µM): 100%
CC(=O)Nc1c(N)nc(SCC(=O)NN)[nH]c1=O  inhibition (CDK2 with cyclin A2; enzyme activity; inhibitor; 200 pM): 3.98%
N=C(N)NCCC[C@H](NC(=O)[C@H](CCC1CCCCC1)NC(=O)[C@H](Cc1cscn1)NC(=O)CCc1ccccc1)C(=O)c1nc2ccccc2s1  remaining activity (ST14; enzyme activity; inhibitor; 0.1 µM): 5%
CNC(=O)c1cc(Oc2ccc(NC(=O)Nc3ccc(Cl)c(C(F)(F)F)c3)cc2)ccn1  inhibition (CDK2 with cyclin A2; enzyme activity; inhibitor; 5 nM): 27.6%
N=C(N)NCCC[C@H](NC(=O)[C@H](Cc1cccc(I)c1)NC(=O)[C@H](Cc1cscn1)NC(=O)CCc1ccccc1)C(=O)c1nc2ccccc2s1  remaining activity (ST14; enzyme activity; inhibitor; 0.1 µM): 79%
CC(=O)Nc1c(N)nc(SCC(=O)N/N=C/c2ccc([N+](=O)[O-])cc2)[nH]c1=O  inhibition (CDK2 with cyclin A2; enzyme activity; inhibitor; 1 nM): 4.03%
CC(C)C[C@@H](C(=O)N[C@@H](CCCNC(=N)N)C(=O)c1nc2ccccc2s1)N(C)C(=O)[C@H](Cc1cscn1)NC(=O)CCc1ccccc1  remaining activity (ST14; enzyme activity; inhibitor; 0.1 µM): 50%
